Drawing on PubChem BioAssay AID623915 (Johns Hopkins Ion Channel Center, 2012), this text covers IC50 and outcome for six compounds.

The IC50 is the midpoint of a concentration-inhibition curve.

The target in the test is Potassium channel subfamily K member 3 (Rattus norvegicus) (UniProt O54912). The test is described as follows: TASK1 (KCNK3) current inhibitors, SAR follow-up, selectivity assay for KCNK9 inhibitor project, automated electrophysiology, QPatch, CHO cells (AID 623915). The settings on record: QPatch whole-cell current inhibition. In outline:
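Detection: automated patch clamp, current read at -30 mV; material: Inducible-TASK1 CHO cells; schedule: 5 min exposure at each compound concentration; medium: external bath solution with 140 mM K+, pH 7.40; read-out: per-cell IC50 from Hill fit, slope one, fractional block 0–1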
On the technique in general: In patch-clamp work, channel activity is measured electrically.

Molecules are shown by their SMILES. “And” between values parts separate entries of the source, which are not always exact repeats. Equal entries are not always repeated. The source made the active and inactive calls.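 Rule for the calls: active = more than 50% block of the TASK1 potassium channel current at 10 µM; inactive = the rest.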

Sequence of Potassium channel subfamily K member 3 (Rattus norvegicus) (O54912 whole entry, looked up): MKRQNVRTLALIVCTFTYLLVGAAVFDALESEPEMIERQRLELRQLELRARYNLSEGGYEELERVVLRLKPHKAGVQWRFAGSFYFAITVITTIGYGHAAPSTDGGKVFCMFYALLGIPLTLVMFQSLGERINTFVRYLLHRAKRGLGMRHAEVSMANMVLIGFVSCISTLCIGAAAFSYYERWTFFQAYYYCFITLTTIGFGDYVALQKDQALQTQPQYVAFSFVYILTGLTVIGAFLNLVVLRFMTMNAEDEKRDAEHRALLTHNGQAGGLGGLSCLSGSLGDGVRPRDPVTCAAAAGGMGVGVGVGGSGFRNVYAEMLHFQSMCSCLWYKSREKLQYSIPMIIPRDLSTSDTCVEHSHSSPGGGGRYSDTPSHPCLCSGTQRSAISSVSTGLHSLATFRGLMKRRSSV

Turning to `C[C@@H]([C@@H]1CC2CC[C@H]1C2)n1c(-c2ccsc2)n[nH]c1=S`, the IC50 was 1.96 µM and 6.43 µM.

For `C[C@H](C1CCCCC1)n1c(-c2ccsc2)n[nH]c1=S`, the IC50 is 6.43 µM. Turning to `C[C@@H]([C@@H]1CC2CC[C@H]1C2)n1c(-c2ccco2)n[nH]c1=S`, the IC50 was 3.2 µM. Same read-out and setting: as for `CC(C1CC2CCC1C2)n1c(-c2ccco2)n[nH]c1=S` (stereo unspecified), the figure is 0.82 µM. `C[C@H]([C@@H]1CC2CC[C@H]1C2)n1c(-c2ccsc2)n[nH]c1=S`: the outcome was inactive.

With `CC(C1CC2CCC1C2)n1c(-c2ccco2)nn(CCc2ccncc2)c1=S` (stereo unspecified), the 50% inhibitory concentration (IC50) was 1.85 µM.
